# From article PMC9870662 (Medicinal Chemistry Research, 2023)
# Read-outs that look alike come from different tables or passages of the source.
# Columns and labels:
# male NMRI mice = assay: Acetic acid-induced writhing test; type: in vivo; details: for Response (n) Mean ± SD: number of writhing responses during 30 min, eight mice; for ED50: Mus musculus, ip, read-out: Estimated ED50 (mg/kg) (95% Confidence Interval); for Estimated ED50 (mg/kg) (95% Confidence Interval): i.p., nonlinear regression of log dose-response curve
# [1] = test system: MCF-7 breast cancer cell line; assay: MTT cytotoxicity assay; type: cell-based; details: for inhibition at 10 µM: Homo sapiens, MCF7, 72 h, read-out: % Inhibition (10 µM); for % Inhibition (10 µM): MCF-7, 72 h, MTT
# In short: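 MCF-7 cells from IBRC seeded in RPMI1640 at 37 °C, 5% CO2, high humidity. After one day, medium replaced with medium containing test compound; celecoxib as reference, plain medium as control. Incubated 72 h, then MTT added for 4 h at 37 °C. Supernatant removed, cells exposed to DMSO 20 min at 37 °C, absorbance read at 570 nm.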
# Ovine COX-1 = biological target: T1, Ovine COX-1 (Ovis aries, UniProt P05979); assay: COX-1 enzyme inhibition assay; type: biochemical
# T1 sequence (P05979 25-600): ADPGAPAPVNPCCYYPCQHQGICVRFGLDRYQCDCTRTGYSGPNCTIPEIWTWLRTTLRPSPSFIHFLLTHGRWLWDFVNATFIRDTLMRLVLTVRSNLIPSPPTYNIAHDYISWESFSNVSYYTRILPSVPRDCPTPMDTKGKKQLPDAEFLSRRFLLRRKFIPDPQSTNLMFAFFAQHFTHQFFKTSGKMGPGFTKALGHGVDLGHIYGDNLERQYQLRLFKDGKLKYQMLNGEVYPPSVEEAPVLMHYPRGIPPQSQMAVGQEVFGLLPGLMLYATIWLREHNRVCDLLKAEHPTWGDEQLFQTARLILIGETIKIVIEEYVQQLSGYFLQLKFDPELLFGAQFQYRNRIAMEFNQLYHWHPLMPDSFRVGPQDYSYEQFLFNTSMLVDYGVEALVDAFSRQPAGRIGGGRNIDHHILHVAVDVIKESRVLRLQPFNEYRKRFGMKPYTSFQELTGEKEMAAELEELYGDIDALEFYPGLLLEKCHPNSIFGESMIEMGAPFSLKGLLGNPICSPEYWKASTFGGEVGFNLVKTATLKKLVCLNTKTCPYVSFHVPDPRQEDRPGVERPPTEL
# Human recombinant COX-2 = biological target: T2, Human recombinant COX-2 (Homo sapiens, UniProt P35354); assay: biochemical
# T2 sequence (P35354 18-604): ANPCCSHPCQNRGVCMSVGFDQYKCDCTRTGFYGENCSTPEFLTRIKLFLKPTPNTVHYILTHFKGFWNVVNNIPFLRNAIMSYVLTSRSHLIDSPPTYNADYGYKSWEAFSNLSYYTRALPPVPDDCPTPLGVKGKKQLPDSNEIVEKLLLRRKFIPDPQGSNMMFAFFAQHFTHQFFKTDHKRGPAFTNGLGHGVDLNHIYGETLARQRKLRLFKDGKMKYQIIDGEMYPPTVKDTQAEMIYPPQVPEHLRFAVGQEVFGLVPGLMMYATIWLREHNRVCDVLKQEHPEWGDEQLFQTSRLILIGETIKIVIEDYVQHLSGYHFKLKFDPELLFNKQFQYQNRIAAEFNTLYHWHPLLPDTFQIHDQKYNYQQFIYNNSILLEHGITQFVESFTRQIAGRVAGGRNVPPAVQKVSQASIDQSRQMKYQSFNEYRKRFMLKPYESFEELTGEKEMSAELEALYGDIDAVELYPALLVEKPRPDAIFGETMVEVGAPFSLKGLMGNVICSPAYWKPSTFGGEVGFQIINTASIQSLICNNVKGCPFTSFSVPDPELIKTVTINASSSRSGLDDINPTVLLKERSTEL
# [2] = read-out: IC50 in µM Ovine COX-1, fluorescent enzyme kit
# [3] = read-out: IC50 in µM Human recombinant COX-2
Structure (SMILES),IC50 (Ovine COX-1) [µM],IC50 (Human recombinant COX-2) [µM],Selectivity Index (SI) (Human recombinant COX-2; COX-1 vs COX-2),IC50 (Ovine COX-1; [2]) [µM],Selectivity Index (SI) (Human recombinant COX-2),IC50 (Human recombinant COX-2; [3]) [µM],Response (n) Mean ± SD (male NMRI mice; 10 mg/kg i.p.),Response (n) Mean ± SD (male NMRI mice; 20 mg/kg i.p.),Response (n) Mean ± SD (male NMRI mice; 40 mg/kg i.p.),Response (n) Mean ± SD (male NMRI mice; 80 mg/kg i.p.),ED50 (male NMRI mice) [mg/kg],inhibition at 10 µM [1] [%],Response (n) Mean ± SD (male NMRI mice; 5 mg/kg i.p.),Estimated ED50 (mg/kg) (95% Confidence Interval) (male NMRI mice),% Inhibition (10 µM) [1] [%]
"Cc1ccc(-c2cc(C(F)(F)F)nn2-c2ccc(S(N)(=O)=O)cc2)cc1 [Celecoxib, reference compound]",–,–,–,–,–,–,33.62 ± 1.79,26.37 ± 2.86,13.75 ± 2.72,7.37 ± 2.39,20.2,75.8,–,–,–
"Cc1ccccc1-c1cc(-c2ccc(S(C)(=O)=O)cc2)nc2nc3ccccc3n12 [Compound 5b, 2-(4-(Methylsulfonyl)phenyl)-4-(o-tolyl)benzo[4,5]imidazo[1,2-a]pyrimidine]",48.3,> 100,–,–,–,–,–,–,–,–,–,76.9,–,–,–
"Cc1ccc(-c2cc(-c3ccc(S(C)(=O)=O)cc3)nc3nc4ccccc4n23)cc1 [Compound 5d, 2-(4-(Methylsulfonyl)phenyl)-4-(p-tolyl)benzo[4,5]imidazo[1,2-a]pyrimidine]",40.8,0.68,60,–,–,–,17.88 ± 4.28,14.75 ± 4.47,13.25 ± 2.59,10.25 ± 2.73,5.75,78.2,18.63 ± 5.87,–,–
"COc1cccc(-c2cc(-c3ccc(S(C)(=O)=O)cc3)nc3nc4ccccc4n23)c1 [Compound 5f, 4-(3-Methoxyphenyl)-2-(4-(methylsulfonyl)phenyl)benzo[4,5]imidazo[1,2-a]pyrimidine]",> 100,> 100,–,–,–,–,–,–,–,–,–,75.4,–,–,–
"COc1ccc(-c2cc(-c3ccc(S(C)(=O)=O)cc3)nc3nc4ccccc4n23)cc1 [Compound 5g, 4-(4-Methoxyphenyl)-2-(4-(methylsulfonyl)phenyl)benzo[4,5]imidazo[1,2-a]pyrimidine]",> 100,5.4,> 18.5,–,–,–,36.63 ± 1.32,29.13 ± 6.27,21.88 ± 3.37,13.63 ± 1.32,32.1,79.6,–,–,–
"CS(=O)(=O)c1ccc(-c2cc(-c3ccccc3F)n3c(n2)nc2ccccc23)cc1 [Compound 5j, 4-(2-Flourophenyl)-2-(4-(methylsulfonyl)phenyl)benzo[4,5]imidazo[1,2-a]pyrimidine]",–,–,–,14,50,0.28,25.88 ± 2.98,19.88 ± 3.06,16.75 ± 3.11,13.38 ± 2.45,–,–,33.75 ± 1.39,15.34 (13.14–17.89) mg/kg,76.73
"CS(=O)(=O)c1ccc(-c2cc(-c3cccc(F)c3)n3c(n2)nc2ccccc23)cc1 [Compound 5k, 4-(3-Flourophenyl)-2-(4-(methylsulfonyl)phenyl)benzo[4,5]imidazo[1,2-a]pyrimidine]",–,–,–,> 100,–,5.8,32.38 ± 2.34,25.38 ± 3.43,17.63 ± 4.79,11.88 ± 3.18,–,–,–,22.80 (20.03–25.92) mg/kg,58.73
"CS(=O)(=O)c1ccc(-c2cc(-c3ccc(F)cc3)n3c(n2)nc2ccccc23)cc1 [Compound 5l, 4-(4-Flourophenyl)-2-(4-(methylsulfonyl)phenyl)benzo[4,5]imidazo[1,2-a]pyrimidine]",–,–,–,38.8,–,0.69,34.25 ± 1.71,26.13 ± 2.67,19.25 ± 4.32,11.75 ± 1.48,–,–,–,25.26 (22.90–27.91) mg/kg,56.67

# The remaining molecules from weak to strong by IC50 (Ovine COX-1), led by results:
IC50 (Ovine COX-1) [µM],IC50 (Human recombinant COX-2) [µM],Selectivity Index (SI) (Human recombinant COX-2; COX-1 vs COX-2),IC50 (Ovine COX-1; [2]) [µM],Selectivity Index (SI) (Human recombinant COX-2),IC50 (Human recombinant COX-2; [3]) [µM],Structure (SMILES),Response (n) Mean ± SD (male NMRI mice; 10 mg/kg i.p.),Response (n) Mean ± SD (male NMRI mice; 20 mg/kg i.p.),Response (n) Mean ± SD (male NMRI mice; 40 mg/kg i.p.),Response (n) Mean ± SD (male NMRI mice; 80 mg/kg i.p.),ED50 (male NMRI mice) [mg/kg],inhibition at 10 µM [1] [%],Response (n) Mean ± SD (male NMRI mice; 5 mg/kg i.p.),Estimated ED50 (mg/kg) (95% Confidence Interval) (male NMRI mice),% Inhibition (10 µM) [1] [%]
24,> 100,–,–,–,–,"Cc1cccc(-c2cc(-c3ccc(S(C)(=O)=O)cc3)nc3nc4ccccc4n23)c1 [Compound 5c, 2-(4-(Methylsulfonyl)phenyl)-4-(m-tolyl)benzo[4,5]imidazo[1,2-a]pyrimidine]",–,–,–,–,–,76,–,–,–
17.8,> 100,–,–,–,–,"CS(=O)(=O)c1ccc(-c2cc(-c3ccc(Cl)cc3)n3c(n2)nc2ccccc23)cc1 [Compound 5o, 4-(4-Chlorophenyl)-2-(4-(methylsulfonyl)phenyl)benzo[4,5]imidazo[1,2-a]pyrimidine]",–,–,–,–,–,72.3,–,–,–
16.3,0.58,28.1,–,–,–,"COc1cc(-c2cc(-c3ccc(S(C)(=O)=O)cc3)nc3nc4ccccc4n23)cc(OC)c1OC [Compound 5i, 4-(3,4,5-Trimethoxyphenyl)-2-(4-(methylsulfonyl)phenyl)benzo[4,5]imidazo[1,2-a] pyrimidine]",39.25 ± 2.38,30.87 ± 3.82,24.62 ± 3.04,15.87 ± 3.18,40.1,77.9,–,–,–
15.2,> 100,–,–,–,–,"CS(=O)(=O)c1ccc(-c2cc(-c3ccccc3Cl)n3c(n2)nc2ccccc23)cc1 [Compound 5m, 4-(2-Chlorophenyl)-2-(4-(methylsulfonyl)phenyl)benzo[4,5]imidazo[1,2-a]pyrimidine]",–,–,–,–,–,51.3,–,–,–
13.9,> 100,–,–,–,–,"COc1ccc(-c2cc(-c3ccc(S(C)(=O)=O)cc3)nc3nc4ccccc4n23)cc1OC [Compound 5h, 4-(3,4-Dimethoxyphenyl)-2-(4-(methylsulfonyl)phenyl)benzo[4,5]imidazo[1,2-a]pyrimidine]",–,–,–,–,–,79.3,–,–,–
10.4,0.24,43.3,–,–,–,"CS(=O)(=O)c1ccc(-c2cc(-c3cccc(Cl)c3)n3c(n2)nc2ccccc23)cc1 [Compound 5n, 4-(3-Chlorophenyl)-2-(4-(methylsulfonyl)phenyl)benzo[4,5]imidazo[1,2-a]pyrimidine]",23.50 ± 3.20,19.88 ± 4.11,15.75 ± 4.35,11.50 ± 3.77,12.1,72.7,28.50 ± 4.72,–,–
6.9,0.06,115,–,–,–,"COc1ccccc1-c1cc(-c2ccc(S(C)(=O)=O)cc2)nc2nc3ccccc3n12 [Compound 5e, 4-(2-Methoxyphenyl)-2-(4-(methylsulfonyl)phenyl)benzo[4,5]imidazo[1,2-a]pyrimidine]",36.63 ± 1.41,28.25 ± 3.99,19.13 ± 3.76,15 ± 1.58,29,74.3,38.38 ± 1.32,–,–
6.1,0.05,122,–,–,–,"CS(=O)(=O)c1ccc(-c2cc(-c3ccccc3)n3c(n2)nc2ccccc23)cc1 [Compound 5a, 2-(4-(Methylsulfonyl)phenyl)-4-phenylbenzo[4,5]imidazo[1,2-a]pyrimidine]",20.75 ± 3.07,17.25 ± 2.95,12.63 ± 2.64,10.00 ± 1.50,8.65,53.3,25 ± 1.58,–,–
